Source: ChEMBL document CHEMBL3526015, “Metabolism of the c-Fos/activator protein-1 inhibitor T-5224 by multiple human UDP-glucuronosyltransferase isoforms” (Drug Metab Dispos, 2011)

Tests used:
[1] = molecular target: T1, UDP-glucuronosyltransferase 1A1 (Homo sapiens, UniProt P22309); assay: Drug metabolism assessed as human UGT1A1-mediated T-5224 acyl O-glucuronide formation at 10 uM […] in presence of beta-estradiol by HPLC method; assay type: ADME; conditions: recombinant enzyme
T1 sequence (P22309 whole entry): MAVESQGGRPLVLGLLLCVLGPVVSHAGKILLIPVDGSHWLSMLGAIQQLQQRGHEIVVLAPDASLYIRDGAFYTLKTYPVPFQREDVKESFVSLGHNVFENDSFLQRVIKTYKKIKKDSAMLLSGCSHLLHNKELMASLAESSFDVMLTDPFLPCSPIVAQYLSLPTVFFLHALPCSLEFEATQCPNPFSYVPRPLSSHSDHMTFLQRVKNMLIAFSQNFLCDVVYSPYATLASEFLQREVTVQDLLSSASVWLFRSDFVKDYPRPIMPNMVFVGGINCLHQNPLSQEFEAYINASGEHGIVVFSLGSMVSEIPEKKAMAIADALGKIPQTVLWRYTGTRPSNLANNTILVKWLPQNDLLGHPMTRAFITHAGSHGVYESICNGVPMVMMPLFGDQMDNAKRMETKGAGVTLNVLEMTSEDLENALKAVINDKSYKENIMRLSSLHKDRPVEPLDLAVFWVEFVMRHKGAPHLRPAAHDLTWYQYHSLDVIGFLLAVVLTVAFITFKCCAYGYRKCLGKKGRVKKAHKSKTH
Outline: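 Pooled human liver microsomes or recombinant UGT1A1 were incubated with 10 μM T-5224, 2 mM UDPGA and β-estradiol at 0–500 μM (2% DMSO), in Tris-HCl/MgCl2/alamethicin buffer. Incubation was 10 min (liver microsomes) or 60 min (UGT1A1) at 37°C. G2/G3 were read by HPLC at 290 nm, as mean ± SD, n = 3.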

[2] = Drug metabolism in human intestinal microsomes assessed as Vmax/Km ratio for T-5224 acyl O-glucuronide formation per mg protein after 10 to 60 mins by HPLC method; assay type: ADME, Intestine, Microsome
Outline: (§1)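 Pooled liver microsomes (0.5 mg/mL) were incubated 10 min. Pooled intestinal microsomes (0.25 mg/mL) ran 10 min at T-5224 10–50 μM and 20 min at 1–5 μM. Buffer was 50 mM Tris-HCl pH 7.5 with 8 mM MgCl2, alamethicin and 2 mM UDPGA, at 37°C, in triplicate. Glucuronides G2/G3 were read by HPLC at 290 nm and fitted for Vmax/Km.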

Liver microsome = assay: Substrate inhibition of T-5224 hydroxyl O-glucuronide formation in human liver microsomes after 10 to 60 mins by HPLC method
Outline: (§2)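 Pooled liver (0.5 mg protein/mL) or intestinal (0.25 mg protein/mL) microsomes in 50 mM Tris-HCl pH 7.5, 8 mM MgCl2, alamethicin, 2% DMSO. T-5224 at 1–50 μM, 5 min preincubation at 37°C, started with 2 mM UDPGA. Incubated 10 min, or 20 min for intestinal microsomes at 1–5 μM. Acetonitrile stop, glucuronides by HPLC at 290 nm. Triplicates fitted to a substrate-inhibition model.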

[3] = molecular target: T1, UDP-glucuronosyltransferase 1A1; assay: Drug metabolism assessed as human UGT1A1-mediated T-5224 hydroxyl O-glucuronide formation at 5 to 50 uM after 60 mins in presence of UDP-glucuronic acid by HPLC method; assay type: ADME; conditions: recombinant enzyme, 1 h
[4] = molecular target: T2, UDP-glucuronosyltransferase 1A3 (Homo sapiens, UniProt P35503); assay: Drug metabolism assessed as human UGT1A3-mediated T-5224 hydroxyl O-glucuronide formation at 5 to 50 uM after 60 mins in presence of UDP-glucuronic acid by HPLC method; assay type: ADME; conditions: recombinant enzyme, 1 h
T2 sequence (P35503 whole entry): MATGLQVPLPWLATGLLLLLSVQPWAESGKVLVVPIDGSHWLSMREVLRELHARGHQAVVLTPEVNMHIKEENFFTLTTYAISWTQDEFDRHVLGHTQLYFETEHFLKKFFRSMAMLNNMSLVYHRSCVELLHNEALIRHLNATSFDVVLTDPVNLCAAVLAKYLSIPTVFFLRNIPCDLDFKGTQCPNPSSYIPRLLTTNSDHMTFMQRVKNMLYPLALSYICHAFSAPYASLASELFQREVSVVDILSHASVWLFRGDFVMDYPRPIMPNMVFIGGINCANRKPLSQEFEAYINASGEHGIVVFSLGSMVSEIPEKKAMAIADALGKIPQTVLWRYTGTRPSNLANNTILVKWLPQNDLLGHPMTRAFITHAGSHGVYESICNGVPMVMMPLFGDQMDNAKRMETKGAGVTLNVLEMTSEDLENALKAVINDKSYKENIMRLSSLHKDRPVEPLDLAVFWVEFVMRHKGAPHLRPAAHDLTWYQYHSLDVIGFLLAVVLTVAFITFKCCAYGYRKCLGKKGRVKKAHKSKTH

[5] = Drug metabolism in human intestinal microsomes assessed as T-5224 acyl O-glucuronide formation per mg protein after 10 to 60 mins by HPLC method; assay type: ADME, Intestine, Microsome; outline: as §1
[6] = Substrate inhibition of T-5224 acyl O-glucuronide formation in human intestinal microsomes after 10 to 60 mins by HPLC method; design: species or system Intestine, Microsome; outline: as §2
Cytochrome P450 2B6 = molecular target: T3, Cytochrome P450 2B6 (Homo sapiens, UniProt P20813); assay: Drug metabolism assessed as human CYP2B6-mediated metabolite formation at 2 uM after 30 mins by HPLC method; assay type: ADME; conditions: recombinant enzyme, 0.5 h
T3 sequence (P20813 whole entry): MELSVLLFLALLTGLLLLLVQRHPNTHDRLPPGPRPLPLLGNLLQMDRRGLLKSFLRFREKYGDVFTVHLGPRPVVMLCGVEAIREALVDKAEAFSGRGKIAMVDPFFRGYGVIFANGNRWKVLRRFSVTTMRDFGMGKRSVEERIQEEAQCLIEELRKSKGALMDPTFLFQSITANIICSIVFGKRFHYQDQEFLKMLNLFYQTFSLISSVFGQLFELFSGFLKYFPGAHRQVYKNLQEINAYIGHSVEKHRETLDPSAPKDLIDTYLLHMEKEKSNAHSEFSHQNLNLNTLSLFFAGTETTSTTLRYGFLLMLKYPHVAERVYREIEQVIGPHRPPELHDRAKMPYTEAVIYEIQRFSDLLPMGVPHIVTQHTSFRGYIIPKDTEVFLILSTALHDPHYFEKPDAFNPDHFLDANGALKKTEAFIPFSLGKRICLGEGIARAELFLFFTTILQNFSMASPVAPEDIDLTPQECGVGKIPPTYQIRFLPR
Outline: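 Each recombinant human P450 was used at 50 pmol/mL with an NADPH-generating system and 2 μM 14C-T-5224 (0.5% DMSO final). Buffer was 100 mM Tris-HCl pH 7.5, except 100 mM potassium phosphate pH 7.4 for CYP2A6 and CYP2C9*1. Incubation ran 30 min at 37°C and was stopped with acetonitrile/methanol. Radioactive metabolite peaks were detected by C18 HPLC.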

O=C(O)CCc1cc(C(=O)c2ccc(OC3CCCC3)cc2O)ccc1OCc1ccc2c(O)noc2c1
Drug metabolism [1]: metabolite_not_detected
Vmax/Km [2]: 40.9 µL/min
Ki (Liver microsome): 27 µM
Drug metabolism [3]: metabolite_detected
Drug metabolism [4]: metabolite_detected
Vmax [5]: 241 pmol/min
Ki [6]: 2.64 µM
Drug metabolism (Cytochrome P450 2B6): metabolite_not_detected
